# Laboratory results: publication PMC11022936 (Drug Metabolism and Disposition, 2023)
# “And” between values parts separate entries of the source, which are not always exact repeats. Equal entries are not always repeated. Where two headings read alike, the source gives them in different places.
# Key:
# [1] = Dog 3-month repeated-dose GLP toxicity study; settings: both, in vivo, po, 100 mg/kg/day
# [2] = Rat 3-month repeated-dose GLP toxicity study; settings: both, SD, in vivo, po, 125 mg/kg/day
# [3] = format: in vivo, rat; settings: for Total % of dose (total radioactivity in sample), feces / Total % of dose (total radioactivity in sample), urine / percentage of dose in feces / percentage of dose in urine: 0-48 h pool; for percentage of dose in feces / percentage of dose in urine: single oral 40 mg/kg; for concentration at 1 h / concentration at 3 h / concentration at 8 h: Han Wistar, rat, plasma, po; for administered dose recovered in feces (mean) / urinary excretion of administered dose (mean): intact male and female rats
# [4] = system: MPO; settings: read-out: potency toward MPO (IC50); in vitro; ref Inghardt et al., 2022; cited from earlier work
# [5] = Human MAD study, plasma AUC0-24h pools, metabolite concentrations; format: in vivo; settings: human AUC0-24h plasma pool
# Procedure, shortened: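 Plasma came from healthy male volunteers given unlabelled test compound once daily in a phase I multiple-ascending-dose study. Groups: 5 mg (day 10, n = 8), 10 mg (day 14, n = 8), 15 mg (day 10, n = 7). Samples were pooled time-proportionally across participants into one AUC0-24h pool per dose, protein-precipitated and run by LC-HRMS. DRE = summed concentrations of parent plus quantified metabolites.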
# [6] = Mouse 28-day repeat dose, plasma metabolite profiling; format: in vivo; settings: mouse plasma AUC0-24h pool
# [7] = Fraction unbound in plasma, equilibrium dialysis; format: in vitro ADME; settings: rat plasma, 10 µmol/L, 37°C, 16 h, mean ± S.D., n = 3
# Procedure, shortened: (§1)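 Equilibrium dialysis used frozen pooled plasma (n>3 donors, K2-EDTA): human (mixed sex), rat (male Han Wistar), dog (male beagle). Plasma spiked with test compound at 0.1, 1.0 or 10 was dialysed against phosphate buffer pH 7.4 for 16 h at 37°C, in triplicate. Calibration standards were made in spiked plasma. fu = buffer concentration / plasma concentration. Recovery = total compound found after dialysis / total added.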
# [8] = Fraction unbound in plasma, equilibrium dialysis; format: in vitro ADME; settings: human plasma, 1 µmol/L, 37°C, 16 h, mean ± S.D., n = 3
# Procedure, shortened: as §1
# [9] = Fraction unbound in plasma, equilibrium dialysis; format: in vitro ADME; settings: dog plasma, 10 µmol/L, 37°C, 16 h, mean ± S.D., n = 3
# Procedure, shortened: as §1
# [10] = ref Inghardt et al., 2022; cited from earlier work
# [11] = dogs; ref Inghardt et al., 2022; cited from earlier work
# [12] = rats; ref Inghardt et al., 2022; cited from earlier work
# [13] = human; ref Tong et al., 2010; cited from earlier work
# [14] = BDC male rats, oral, 0-24 h pool
# [15] = female intact rats, oral 40 mg/kg
# [16] = female intact rats, oral 40 mg/kg, 40 mg/kg
# [17] = male intact rats, oral 40 mg/kg, 40 mg/kg
# [18] = male intact rats, oral 40 mg/kg, listed as [^14C]AZD4831, 40 mg/kg
smiles,measurement,setting,value
"C[C@@H](N)c1cc(Cl)ccc1Cn1c(=S)[nH]c(=O)c2[nH]ccc21 [AZD4831, (R)-1-(2-(1-aminoethyl)-4-chlorobenzyl)-2-thioxo-2,3-dihydro-1H-pyrrolo[3,2-d]pyrimidin-4(5H)-one]",NOAEL at 3 month,[1],100 mg/kg/day
same,NOAEL at 3 month,[2],125 mg/kg/day
same,dose fraction excreted in bile within 0-24 hours,"[3]; BDC female rats, oral 40 mg/kg",10%
same,percent of administered dose in bile,"[3]; BDC female rats, oral, 0-24 h pool",0.2%
same,dose fraction excreted in bile within 0-24 hours,"[3]; BDC male rats, oral 40 mg/kg",21%
same,percent of administered dose in bile,[3]; [14],< 0.1%
same,percent of dose in feces,[3]; [14],20%
same,percent of dose in urine,[3]; [14],26%
same,"Sum % of dose (integrated radioactive peaks), feces",[3]; [15],35.5 % of dose
same,"Sum % of dose (integrated radioactive peaks), urine",[3]; [15],31.3 % of dose
same,"Total % of dose (total radioactivity in sample), feces",[3]; [16],43 % of dose
same,"Total % of dose (total radioactivity in sample), urine",[3]; [16],34 % of dose
same,"Total % of dose (total radioactivity in sample), urine","[3]; female intact rats, oral 40 mg/kg, listed as [^14C]AZD4831, 40 mg/kg",34.4 % of dose
same,percentage of dose in feces,"[3]; female intact rats, 40 mg/kg",31 % of dose and 30.7 % of dose
same,percentage of dose in urine,"[3]; female intact rats, 40 mg/kg",30 % of dose and 30.3 % of dose
same,Sum µmol equiv/L (integrated radioactive peaks) in plasma,"[3]; female rats, 1 h",10.4 µmol equiv/L
same,Total µmol equiv/L (total radioactivity) in plasma,"[3]; female rats, 1 h, oral",12.5 µmol equiv/L
same,% of total radioactivity in plasma,"[3]; female rats, 1 h, oral 40 mg/kg",72.8 % of total
same,Sum µmol equiv/L (integrated radioactive peaks) in plasma,"[3]; female rats, 3 h",13.8 µmol equiv/L
same,Total µmol equiv/L (total radioactivity) in plasma,"[3]; female rats, 3 h, oral",15.9 µmol equiv/L
same,% of total radioactivity in plasma,"[3]; female rats, 3 h, oral 40 mg/kg",77.5 % of total
same,Sum µmol equiv/L (integrated radioactive peaks) in plasma,"[3]; female rats, 8 h",11.7 µmol equiv/L
same,Total µmol equiv/L (total radioactivity) in plasma,"[3]; female rats, 8 h, oral",13.4 µmol equiv/L
same,% of total radioactivity in plasma,"[3]; female rats, 8 h, oral 40 mg/kg",82.1 % of total
same,concentration at 1 h,"[3]; female, 40 mg/kg",9.1 µM
same,concentration at 3 h,"[3]; female, 40 mg/kg",12.3 µM
same,concentration at 8 h,"[3]; female, 40 mg/kg",11 µM
same,administered dose recovered in feces (mean),[3]; intravenous,46.9%
same,urinary excretion of administered dose (mean),[3]; intravenous,37.7%
same,administered dose recovered in feces (mean),[3]; oral,51.9%
same,urinary excretion of administered dose (mean),[3]; oral,32.0%
same,"Sum % of dose (integrated radioactive peaks), feces","[3]; male intact rats, oral 40 mg/kg",45.9 % of dose
same,"Total % of dose (total radioactivity in sample), feces",[3]; [17],59 % of dose
same,"Total % of dose (total radioactivity in sample), urine",[3]; [17],28 % of dose
same,"Total % of dose (total radioactivity in sample), feces",[3]; [18],58.7 % of dose
same,"Total % of dose (total radioactivity in sample), urine",[3]; [18],28.2 % of dose
same,percentage of dose in feces,"[3]; male intact rats, 40 mg/kg",40 % of dose and 39.6 % of dose
same,percentage of dose in urine,"[3]; male intact rats, 40 mg/kg",20 % of dose and 20.3 % of dose
same,Sum µmol equiv/L (integrated radioactive peaks) in plasma,"[3]; male rats, 1 h",20.3 µmol equiv/L
same,Total µmol equiv/L (total radioactivity) in plasma,"[3]; male rats, 1 h, oral",23.4 µmol equiv/L
same,% of total radioactivity in plasma,"[3]; male rats, 1 h, oral 40 mg/kg",78.2 % of total
same,Sum µmol equiv/L (integrated radioactive peaks) in plasma,"[3]; male rats, 3 h",13.6 µmol equiv/L
same,Total µmol equiv/L (total radioactivity) in plasma,"[3]; male rats, 3 h, oral",17.1 µmol equiv/L
same,% of total radioactivity in plasma,"[3]; male rats, 3 h, oral 40 mg/kg",66.8 % of total
same,Sum µmol equiv/L (integrated radioactive peaks) in plasma,"[3]; male rats, 8 h",13.7 µmol equiv/L
same,Total µmol equiv/L (total radioactivity) in plasma,"[3]; male rats, 8 h, oral",16.9 µmol equiv/L
same,% of total radioactivity in plasma,"[3]; male rats, 8 h, oral 40 mg/kg",70.9 % of total
same,concentration at 1 h,"[3]; male, 40 mg/kg",18.3 µM
same,concentration at 3 h,"[3]; male, 40 mg/kg",11.4 µM
same,concentration at 8 h,"[3]; male, 40 mg/kg",12 µM
same,radioactivity recovered in bile (mean),[3]; orally dosed BDC female rats,10.4%
same,radioactivity recovered in feces (mean),[3]; orally dosed BDC female rats,23.2%
same,radioactivity recovered in urine (mean),[3]; orally dosed BDC female rats,54.7%
same,radioactivity recovered in bile (mean),[3]; orally dosed BDC male rats,21.4%
same,radioactivity recovered in feces (mean),[3]; orally dosed BDC male rats,27.5%
same,radioactivity recovered in urine (mean),[3]; orally dosed BDC male rats,37.3%
same,share of radioactivity (integrated radiochromatographic peaks) in plasma,"[3]; rats, oral 40 mg/kg, all time points (1, 3, 8 h)",> 67%
same,IC50,[4],1.5 nM
same,plasma concentration,[5]; 5 mg once daily,0.028 µM
same,plasma concentration,[5]; 10 mg once daily,0.053 µM
same,plasma concentration,[5]; 15 mg once daily,0.086 µM
same,Drug-Related Exposure (%),"[6]; day 28, Female (125 mg/kg)",76%
same,Drug-Related Exposure (%),"[6]; day 28, Female (250 mg/kg)",74%
same,Drug-Related Exposure (%),"[6]; day 28, Female (500 mg/kg)",57%
same,Drug-Related Exposure (%),"[6]; day 28, Male (125 mg/kg)",78%
same,percentage free drug in plasma,[7],22.0 ± 0.49%
same,percentage free drug in plasma,[8],36.1 ± 1.0%
same,percentage free drug in plasma,[9],31.9 ± 0.50%
same,permeability,[10],high permeability
same,bioavailability,[11],good bioavailability
same,clearance,[11],moderate clearance
same,bioavailability,[12],good bioavailability
same,clearance,[12],moderate clearance
c1cc2c3c(c1)[C@H]1CCC[C@H]1CN3CCNC2 [vabicaserin],exposure of the carbamoyl glucuronide metabolite relative to parent,[13],60 fold
